Lung fibro prol: blocks proliferation of human lung fibroblasts; LL 47 human lung fibroblast viability, ATP luminescence; stronger effect = lower value; viability, % at 10 µM; 85,000 tested, 1.1% active;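 active means viability at or below 50% in the single dose screen; inactive means viability above 50%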;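 further: compound exposure lasted 72 h before the ATP readout; 100% = median luminescence of untreated cell-only wells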
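Material: Human LL 47 lung fibroblast cells | Input: 1,150 cells/well | Buffer or medium: IMEM plus 15% FBS | Compound dosing: 0.1% DMSO in all compound wells | Times: Overnight cell rest, 72 h compound treatment at 37 °C | Signal: CellTiter-Glo luminescence measuring cellular ATP | Measure: % viability versus median cells-only luminescence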
HCT116 PTEN-null: growth suppressors of cells with PTEN tumor suppressor deletion; 140,000 tested, 1.2% active; viability, % at 10 µM; HCT116 PTEN-null viability, CellTiter-Glo, 60 h; stronger effect = lower value;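 active means viability at or below a set limit, 4 SD under the median of all tested compounds, cut at about 3.7% in these data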;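 further: PTEN knockout HCT116 line with beta catenin targeted HCT116 as companion control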
HUVEC inhibit: inhibitors of human endothelial cell proliferation | HUVEC proliferation, CellTiter-Glo luminescence, 72 h; stronger effect = lower value | viability, % at 10 µM (by protocol) | 86,000 tested, 1.1% active;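 active means viability at or below 30%; inactive means viability above 30%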;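 further: 100% = median luminescence of DMSO-only cell control wells on each plate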
bCat KO growth: beta-catenin-lacking colon tumor cell growth suppression; AID 818; viability, % at 10 µM; 140,000 tested, 1.5% active; HCT116 beta-catenin knockout viability, CellTiter-Glo, 60 h; stronger effect = lower value;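 active means viability at or under a set limit, the compound median less 4 SD, cut at about 6% in these data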;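 further: 0% = Hyamine 1622 control at 20 µM and 100% = untreated cell control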
H69AR growth 86K: growth inhibitors of human H69AR lung tumor cells; H69AR lung tumor viability, ATP luminescence, 72 h; stronger effect = lower value; viability, % at 10 µM; 85,000 tested, 6% active;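 active means viability at or below 40%; inactive means viability above 40%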;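 further: multidrug resistant small cell line overexpressing MRP-1 efflux transporter; 100% = mean luminescence of untreated control wells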
An asterisk follows results filed as active; nt = no result given. Many of the other results were omitted from the sample, so hits are more common in it than they were.

SMILES	Lung fibro prol	HCT116 PTEN-null	HUVEC inhibit	bCat KO growth	H69AR growth 86K
Cc1cc(N)n2ncc(-c3ccc(Cl)cc3)c2n1	46*	52	36	55	42
CN(CCO)c1nc(N)c2c(N)nc3c(c2c1C#N)CC(=O)N3C1CCCC1	94	43	71	33	31*
COC(=O)c1ccc2c(=O)n(Cc3ccco3)c(SCC(=O)Nc3ccccc3Cl)nc2c1	91	21	24*	68	17*
CCOC(=O)c1nc(-c2ccc(OC)c(OC)c2)cnc1C#N	nt	95	nt	84	nt
Cc1onc(-c2ccccc2)c1C(=O)N/N=C/C(Br)=C/c1ccccc1	nt	2.9*	nt	3.6*	nt
CC(=O)c1cc2c(cc1NS(=O)(=O)c1ccc3c(c1)OCCO3)OCO2	89	88	97	82	65
CN1CCN(c2nc(-c3ccccc3)nc3c2oc2ccccc23)CC1	84	nt	24*	nt	87
Cc1ccc(C23CC4CC(CC(NC(=O)N5CCN(C)CC5)(C4)C2)C3)cc1	85	1.6*	72	1.5*	83
CCCCC(=O)c1c(O)c2ccccc2oc1=O	nt	97	nt	96	nt
O=C(/C=C/c1ccccc1)NC(NC(=S)Nc1cccc(Cl)c1)C(Cl)(Cl)Cl (stereo not given)	nt	2.9*	nt	10	nt
COC(=O)N1CC(=O)N(OC)C1c1ccc(Cl)cc1Cl (stereo not given)	84	95	99	95	nt
C#CCOC(=O)CCCNc1ccc([N+](=O)[O-])cc1[N+](=O)[O-]	nt	95	nt	87	nt
Cc1cccn2c(=O)c3cc(C(=O)NCc4ccco4)c(=N)n(CCc4ccccc4)c3nc12	59	nt	56	nt	31*
COc1ccccc1NC(=O)c1nc[nH]c1C(=O)Nc1ccccc1OC	91	82	95	83	39*
CCOC(=O)C1=C(O)c2ccccc2C(=O)/C1=C\c1ccc(CC)cc1	nt	68	nt	74	nt
N#CCCn1nc(-c2ccccc2)cc1Nc1ccccc1NC(=O)c1cccs1	86	68	113	75	101
COC(=O)CC/C(O)=C1\C(=O)CC(C)(C)CC1=Nc1ccccc1OC	94	85	93	104	29*
COc1cc(CN2CCN(c3cccc(Cl)c3)CC2)cc(OC)c1OC	66	27	59	32	26*
CC1CN(S(=O)(=O)c2cccc(C(=O)OCC(=O)Nc3ccc4c(c3)OCO4)c2)CC(C)O1 (stereo not given)	99	77	85	81	1.0*
N#C/C(=C\c1cccc(Oc2ccc(C(F)(F)F)cc2[N+](=O)[O-])c1)c1nc2ccccc2[nH]1	nt	88	nt	85	nt
c1ccc(C2C3=C(Nc4ncnn42)c2ccccc2CCC3)cc1 (stereo not given)	89	91	95	94	78
COc1ccccc1NC(=O)CSc1nnnn1-c1ccc(C)cc1	101	103	88	86	83
Oc1c(I)cc(Cl)c2cccnc12	70	8	12*	18	8.3*
CC1(C)Cc2c(c(-c3ccco3)nc3sc4c(NCCN5CCOCC5)ncnc4c23)CO1	nt	1.4*	nt	1.6*	nt
CCOC(=O)c1c(C)[nH]c(C(=O)OCC(=O)Nc2cc(C)ccc2OC)c1C	23*	13	31	2.2*	16*
SMILES	Lung fibro prol	HCT116 PTEN-null	HUVEC inhibit	bCat KO growth	H69AR growth 86K
Cc1nc2c3ccccc3nc(SCC(=O)c3ccc(Cl)cc3)n2n1	nt	62	nt	66	nt
O=C(NC(Cc1ccc2c(c1)OCO2)C(=O)NC(Cc1ccccc1)C(=O)O)c1ccccc1 (stereo not given)	104	94	103	94	74
COc1ccc(C(NC(=O)c2ccccc2F)NC(=O)c2ccccc2F)cc1	nt	93	nt	88	nt
CNC(=O)C1=C(C)NC(=S)NC1c1cc2c(cc1OC)CCCC2 (stereo not given)	nt	104	nt	99	nt
COCC(=O)N(Cc1cc2cc(OC)ccc2[nH]c1=O)c1ccc(C)cc1	93	90	93	90	90
CCOc1cccc(C2c3c(oc4ccccc4c3=O)C(=O)N2c2ccccn2)c1 (stereo not given)	84	86	72	76	100
Nc1nc2ccc(O)cc2s1	nt	111	97	91	18*
Cc1ccc2cc(CN(CCN3CCCC3)C(=O)Nc3ccccc3)c(=O)[nH]c2c1C	98	61	78	69	74
CCOC(=O)c1nnn(-c2nonc2N)c1COc1cc(C)c(Cl)c(C)c1	102	nt	99	nt	24*
COC(=O)C1=C(Cn2cnc3ccccc32)NC(=O)NC1c1cc(C)ccc1C (stereo not given)	99	93	93	90	50
Cc1cccc(Sc2nc(-c3ccccc3)ccc2C#N)c1	nt	63	nt	60	nt
CS(=O)(=O)c1nc(-c2ccc(Br)cc2)cc(-c2ccccc2)c1C#N	1.9*	2.1*	20*	1.6*	1.2*
CCOC(=O)C1=C(NC(=O)c2ccc(Br)o2)Nc2ccccc2N=C1	82	108	92	83	31*
COc1ccc(-c2cc(C(=O)N3CCN(c4ccccn4)CC3)c3ccccc3n2)cc1	93	30	59	38	16*
COc1ccc(C(CCNC(C)c2ccccc2)c2ccc(F)cc2)cc1 (stereo not given)	nt	1.4*	nt	1.4*	nt
COc1cc(/C=N/n2cnnc2)ccc1OCCSc1ccc(C)cc1	nt	95	nt	93	nt
O=C(CNc1ccc(C(F)(F)F)cc1[N+](=O)[O-])OCC(=O)c1ccccc1	95	89	98	103	93
COc1ccccc1NC(CC(=O)c1ccccc1)C(=O)OCC(=O)c1ccc(C)c(C)c1 (stereo not given)	nt	74	nt	77	nt
CCCCN(C(=O)c1ccc(Cl)cc1)C1CC2CCC(C1)N2C (stereo not given)	90	92	87	94	36*
O=C(N/N=C/C=C\c1ccccc1[N+](=O)[O-])c1cc(-c2ccc3ccccc3c2)n[nH]1	nt	5	nt	4.7*	nt
Cc1c(CCC(=O)O)c(=O)oc2cc3occ(-c4ccc(F)cc4)c3cc12	91	90	104	96	102
CCC(C)Sc1nc(O)c(Cc2ccccc2)c(=O)[nH]1 (stereo not given)	102	92	103	90	107
O=[N+]([O-])c1c(NCCCO)cc(Sc2ccc(Cl)cc2)c2nonc12	nt	1.2*	nt	1.5*	nt
O=C(Nc1ccc2nc(-c3cccnc3)[nH]c2c1)C12CC3CC(CC(C3)C1)C2	48*	35	6.0*	34	30*
O=C(OCn1nnc2ccccc2c1=O)c1ccc2ccccc2n1	92	89	83	87	100
CN(C)CCN(C(=O)/C=C/c1cccs1)c1nc2c(F)cc(F)cc2s1	nt	2.0*	nt	1.6*	nt
CCN(CC)C(=O)c1cccc2c1C(=O)c1ccccc1-2	96	97	104	94	92

Source: PubChem (SRMLSC)
